An excerpt weighted towards active compounds, which were near 3.5% of everything screened.
RGS4 act – potentiators or activators of RGS4; HEK293 M3R/inducible RGS4, carbachol calcium flux Fluo4; stronger effect = lower value; B-score at 10 µM; actives 0.92% (n = 310,000); AID 463111;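 active means B-score of the integrated calcium signal more than 4 SD below the library mean, with starting fluorescence not abnormally high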;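 further: negative B-score means reduced calcium response which marks RGS4 activation or potentiation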
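Assay system: Inducible-RGS4 HEK293 cells carrying M3 receptor | Schedule: Compound preincubation 20 min at room temperature before agonist | Signal: Kinetic calcium fluorescence imaging with Fluo4-AM dye, 2 µM | Read-out basis: B score from integrated fluorescence ratio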
MrgX1 ag – activates human MrgX1 receptor signaling | Q96LB2 | MrgX1-HEK293 cells, Fluo-4 calcium fluorescence, agonist mode; stronger effect = higher value | B-score at 10 µM | actives 0.44% (n = 310,000) | AID 588627;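 active means calcium response B-score plate-corrected fluorescence ratio at least 3 library SD, with starting fluorescence B-score inside 5 SD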
Target sequence (Q96LB2 whole entry, looked up): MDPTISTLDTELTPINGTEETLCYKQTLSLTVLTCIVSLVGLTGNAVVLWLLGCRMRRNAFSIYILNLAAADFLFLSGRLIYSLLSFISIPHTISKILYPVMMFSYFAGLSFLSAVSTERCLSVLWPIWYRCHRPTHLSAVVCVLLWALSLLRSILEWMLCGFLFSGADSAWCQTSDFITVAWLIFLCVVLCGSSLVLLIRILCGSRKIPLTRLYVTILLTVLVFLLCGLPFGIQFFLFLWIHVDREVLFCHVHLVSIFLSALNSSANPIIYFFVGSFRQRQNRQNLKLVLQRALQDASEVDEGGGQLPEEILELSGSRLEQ
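Test system: HEK293 cells stably expressing human MrgX1 receptor; Input: fifteen thousand cells per well; Dosing: compound delivered in addition one of three; Schedule: overnight seeding, then 1 h dark dye loading; Technique: Fluo-4 NW calcium fluorescence; Measure: B-scored fluorescence response ratio; Controls: positive and negative controls per plate.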
RGS4 block – human RGS4 inhibition; AID 463165; B-score at 10 µM; actives 0.45% (n = 310,000); HEK293 M3R/RGS4 inducible, Fluo-4 calcium flux; stronger effect = higher value; triggered by carbachol at its EC20;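 active means B-score, a plate-corrected calcium signal, over three deviations above library mean, with baseline fluorescence within five deviations of library mean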;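 further: RGS4 expression induced by doxycycline in cells with stable M3 receptor; B-score is computed from the integrated fluorescence ratio over baseline after carbachol; higher B-score means a larger calcium signal and so more RGS4 inhibition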
Target sequence (P49798 whole entry, looked up): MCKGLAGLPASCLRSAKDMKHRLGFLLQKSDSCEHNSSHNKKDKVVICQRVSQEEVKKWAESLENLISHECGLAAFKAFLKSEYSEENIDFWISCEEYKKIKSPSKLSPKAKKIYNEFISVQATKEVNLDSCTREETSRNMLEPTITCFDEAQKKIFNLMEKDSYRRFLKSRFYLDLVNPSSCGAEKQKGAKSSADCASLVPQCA
MrgX1 PAM – allosterically activates human MrgX1 receptor signaling; Q96LB2; MrgX1-HEK293, Fluo-4 calcium flux, FDSS; stronger effect = higher value; B-score at 10 µM; actives 0.63% (n = 310,000);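 active means plate-corrected calcium response at least 3 library SD above typical, normal starting fluorescence, not activating the receptor alone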;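 further: compound read alongside a low EC10 to EC30 dose of BAM8-22 agonist; peak minus trough fluorescence over baseline measured at the second addition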
MrgX1 antag – antagonists of human MrgX1 receptor; actives 1.3% (n = 310,000); MRGX1-HEK293 calcium flux, Fluo-4, BAM8-22 antagonism; stronger effect = lower value; B-score at 10 µM; AID 588676; Q96LB2;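 active means calcium-response B-score plate-corrected more than 3 library SD below zero, starting fluorescence within 5 deviations, no agonist response on first addition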;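 further: peak minus trough fluorescence over baseline after final BAM8-22 challenge near maximal dose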
A number is an active result; . = inactive; / = no result given.

SMILES | RGS4 act | MrgX1 ag | RGS4 block | MrgX1 PAM | MrgX1 antag
O=C(Nc1ccc(S(=O)(=O)Nc2ncccn2)cc1)c1cccc(S(=O)(=O)N2CCCC2)c1 | . | . | . | . | .
O=[N+]([O-])c1ccc(S(=O)(=O)CC2CSc3nc4ccccc4n32)cc1 (configuration not stated) | . | . | . | . | -5
Cc1ccc(-c2cc(C(=O)Nc3ccccn3)c3ccccc3n2)o1 | . | . | . | . | -5.1
COc1cccc(/C=C/C(=O)OCC(=O)NCCC2=CCCCC2)c1 | . | . | . | . | .
O=C1N=C(N2CCc3ccccc3C2)S/C1=C\c1cccc(O)c1 | -8.3 | . | . | . | .
O=C(NCc1ccc(Cl)cc1)C1CCN(S(=O)(=O)c2cc([N+](=O)[O-])ccc2Cl)CC1 | . | . | . | . | .
Cc1cc(C)n(CCCN2C(=O)c3cccc4cccc(c34)C2=O)n1 | . | . | . | . | .
CN(CCc1ccccn1)C(=O)CC1C(=O)NCCN1Cc1cccc(F)c1 (configuration not stated) | . | . | . | . | .
Cc1ccc2oc(-c3cccc(NC(=S)NC(=O)c4cccs4)c3)nc2c1 | . | . | . | . | .
c1csc(-c2nnc3ccccn23)c1 | . | . | . | . | .
Cc1nc2scc(-c3ccccc3)c2c(=O)n1N=C1C=CC(=O)C=C1 | -7.7 | / | . | / | /
CCC(CC)C(=O)Nc1cccc(C(=O)N2CCCCCC2)c1 | . | . | . | . | .
CCOC(=O)C1=C(C)N=c2s/c(=C/c3cccc(OCC(=O)O)c3)c(=O)n2C1c1ccc(F)cc1 (configuration not stated) | . | . | . | . | .
Cn1ccnc1C(O)(c1ccccc1)c1ccccc1 | . | . | . | . | .
CC1(C)CCCN(Cc2c(O)ccc3c(=O)c(-c4nc5ccccc5s4)c(N)oc23)C1 | . | . | . | . | .
CCOC(=O)c1cnc(SC)nc1Oc1cccc(NC(=O)c2ccc(Cl)cc2)c1 | . | . | . | . | .
CCN(C(=O)c1ccc2c(=O)n3c(nc2c1)CCCCC3)c1ccccc1C | . | . | . | . | .
CCC(=O)N1CCN(c2ccccc2NC(=O)COc2ccc(C(C)C)cc2)CC1 | . | . | . | . | .
Fc1ccc(C(CCCn2nnc(-c3cccnc3)n2)c2ccc(F)cc2)cc1 | -8.7 | . | . | . | .
CCCCc1cc(=O)oc2cc(O)cc(O)c12 | . | 32.6 | . | . | .
S=C(Nc1cccnc1)NC1CC2CCC1C2 (configuration not stated) | . | . | . | . | .
Cc1oc2cc(Br)c(O)c(Br)c2c1-c1ccccc1 | . | . | . | 15 | .
Cc1nn(C)c(C)c1/C=N/N=C1\CCC2C3CCc4cc(O)ccc4C3CCC12C (configuration not stated) | . | . | . | . | -5.6
O=C(OC1CCCCC1)c1ccc(NC(=O)C2CCCCC2)cc1 | -7 | . | . | . | .
O=C(Nc1ccccc1)c1cc2ccccc2c(=O)s1 | . | . | . | . | -7.78
SMILES | RGS4 act | MrgX1 ag | RGS4 block | MrgX1 PAM | MrgX1 antag
Cc1ccc(-c2csc(NC(=O)C3=NN(c4ccccc4)C(=O)CC3)n2)cc1 | . | . | . | . | -4.85
O=C(OCN1C(=O)c2ccccc2C1=O)c1ccc(Cl)nc1 | . | . | . | . | .
O=C(CSCc1ccccc1)N1CCN(c2ccc(F)cc2)CC1 | . | . | . | . | .
Cc1ccc(S(=O)(=O)/N=C2\C=C(Nc3cccc(C(=O)O)c3)C(=O)c3ccccc32)cc1 | . | . | . | . | .
O=C(O)CCC(=O)Nc1ccc(C(=O)OC2CCCCC2)cc1 | . | . | . | . | .
COc1ccc(-c2ocnc2C(=O)N2CCN(C(c3ccccc3)c3ccccc3)CC2)cc1 | . | . | . | . | .
Cc1ccccc1SCC(=O)OCC(=O)Nc1sccc1C(N)=O | . | . | . | . | .
O=C(/C=C/c1ccco1)NC(=S)Nc1ccccn1 | . | . | . | 18 | .
O=C(CSc1nc2ccccc2s1)N1c2ccccc2Sc2ccc(Cl)cc21 | . | . | . | . | .
COc1ccc([N+](=O)[O-])c(S(=O)(=O)c2ccccc2)n1 | . | . | . | . | -6.18
COc1ccc(CN=Cc2c(O)[nH]c3ccccc23)cc1 | . | . | . | . | .
O=C1OCCN1C(=O)[C@H]1[C@H](c2ccc(F)cc2)C(c2ccc(F)cc2)=NN1c1ccc(Br)cc1 | -9.2 | . | . | . | .
Cc1[nH]c(C)c(S(=O)(=O)NCc2ccc(N(C)C)cc2)c1C(=O)N1CCCC1 | . | . | . | . | .
CCOC(=O)C(C)/C(C)=N\Nc1ccc([N+](=O)[O-])cc1[N+](=O)[O-] (configuration not stated) | . | . | . | . | .
COc1ccc(NC(=O)CN(C)C(=O)c2cc(-c3ccncc3)nc3ccccc23)cc1 | . | . | . | . | .
CC[C@@H](C)[C@H](CNC)NC[C@@H](Cc1cccc2ccccc12)NCCc1cccc(C(F)(F)F)c1 | -9.3 | . | . | . | .
Cc1ccc(C2C(C#N)=C(N)SC(N)=C2C#N)c(C)c1 | . | 52 | . | . | .
O=C1COc2ccc(S(=O)(=O)N3CCCC3)cc2N1 | . | . | . | . | .
Cc1ccc(-n2nc3ccc(NC(=O)/C=C/c4ccco4)cc3n2)cc1 | . | . | . | . | -6.28
Cc1cccc(C)c1OCc1cc(C(=O)N2CCC(C3CCCCC3)C2)no1 (configuration not stated) | -7.58 | . | . | . | .
COc1ccc(C(CNC(=O)c2cccc3cccnc23)N(C)C)cc1 (configuration not stated) | . | . | . | . | .
COC(=O)c1cc2c(=O)c3ccccc3oc2nc1C | . | . | . | . | .
O=[N+]([O-])c1ccccc1S(=O)(=O)Nc1cccc(-c2ccc3nncn3n2)c1 | . | 27 | . | . | .
CCN(NC(=O)C(O)(c1ccc(F)cc1)c1ccc(F)cc1)C(=O)c1ccccc1 | . | . | . | . | -5.84
N=C1/C(=C/c2ccc(-c3cccc(C(=O)O)c3)o2)C(=O)N=C2SC=C(c3ccccc3)N12 | -8.37 | . | . | . | -7.6
COc1ccc([N+](=O)[O-])c(S(=O)(=O)c2ccc(Cl)cc2)n1 | . | . | . | . | -6.55
CCCc1cc(C(=O)Nc2ccc(C(=O)c3ccc(C)cc3)cc2)n(C)n1 | -7.4 | . | . | . | .
Cc1cc(C)c(NC(=S)N(CCCN2CCOCC2)Cc2cccnc2)c(C)c1 | . | . | . | . | .

High-throughput results: PubChem, Johns Hopkins Ion Channel Center
